Reference: ChEMBL document CHEMBL1136724 (J Med Chem, 2003)

How the values were obtained:
[1] = test system: DLD-1; assay: Inhibitory activity against synthesis of inducible nitric oxide synthase by DLD-1 cells; format: functional, cell-based; settings: Homo sapiens
In short: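 Intact human DLD-1 cells preincubated with a cytokine cocktail to induce NO production; inhibition of NO production measured; IC50 is the mean of at least two separate measurements.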

[2] = biological target: Nitric oxide synthase, inducible (Homo sapiens, UniProt P35228); assay: Inhibitory activity of compound against human inducible nitric oxide synthase
Sequence of Nitric oxide synthase, inducible (P35228 whole entry): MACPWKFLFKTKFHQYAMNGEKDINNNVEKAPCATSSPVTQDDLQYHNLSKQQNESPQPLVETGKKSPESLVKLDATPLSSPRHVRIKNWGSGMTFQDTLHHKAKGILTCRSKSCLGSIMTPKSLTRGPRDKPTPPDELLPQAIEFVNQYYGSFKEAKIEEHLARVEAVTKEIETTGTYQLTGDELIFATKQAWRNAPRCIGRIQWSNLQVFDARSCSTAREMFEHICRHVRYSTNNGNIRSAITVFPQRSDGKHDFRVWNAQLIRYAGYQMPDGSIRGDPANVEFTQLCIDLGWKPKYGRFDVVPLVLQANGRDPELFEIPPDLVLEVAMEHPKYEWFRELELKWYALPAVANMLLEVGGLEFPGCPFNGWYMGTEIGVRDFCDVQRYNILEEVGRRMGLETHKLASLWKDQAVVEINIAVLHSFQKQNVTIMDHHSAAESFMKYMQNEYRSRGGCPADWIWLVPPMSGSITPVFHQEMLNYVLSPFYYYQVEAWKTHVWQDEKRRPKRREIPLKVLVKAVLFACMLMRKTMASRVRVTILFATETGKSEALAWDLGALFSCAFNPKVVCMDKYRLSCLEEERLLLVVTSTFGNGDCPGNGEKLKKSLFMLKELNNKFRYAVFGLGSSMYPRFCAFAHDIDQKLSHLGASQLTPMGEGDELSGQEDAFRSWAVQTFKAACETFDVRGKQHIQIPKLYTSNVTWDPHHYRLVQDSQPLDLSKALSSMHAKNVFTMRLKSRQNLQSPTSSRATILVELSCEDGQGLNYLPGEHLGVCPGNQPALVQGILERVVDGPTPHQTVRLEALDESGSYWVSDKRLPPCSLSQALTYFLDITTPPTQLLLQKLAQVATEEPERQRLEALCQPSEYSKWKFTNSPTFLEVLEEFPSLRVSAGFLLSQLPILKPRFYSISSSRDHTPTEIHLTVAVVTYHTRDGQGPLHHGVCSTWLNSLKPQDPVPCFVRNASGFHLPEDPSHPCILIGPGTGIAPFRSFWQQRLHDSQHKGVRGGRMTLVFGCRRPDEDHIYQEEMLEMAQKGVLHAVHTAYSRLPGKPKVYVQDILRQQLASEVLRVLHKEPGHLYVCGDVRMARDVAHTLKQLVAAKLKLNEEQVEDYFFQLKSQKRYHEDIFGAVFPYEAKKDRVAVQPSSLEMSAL

[3] = biological target: T1, Nitric oxide synthase 1 (Homo sapiens, UniProt P29475); assay: Inhibitory activity against human neuronal nitric oxide synthase
T1 sequence (P29475 whole entry): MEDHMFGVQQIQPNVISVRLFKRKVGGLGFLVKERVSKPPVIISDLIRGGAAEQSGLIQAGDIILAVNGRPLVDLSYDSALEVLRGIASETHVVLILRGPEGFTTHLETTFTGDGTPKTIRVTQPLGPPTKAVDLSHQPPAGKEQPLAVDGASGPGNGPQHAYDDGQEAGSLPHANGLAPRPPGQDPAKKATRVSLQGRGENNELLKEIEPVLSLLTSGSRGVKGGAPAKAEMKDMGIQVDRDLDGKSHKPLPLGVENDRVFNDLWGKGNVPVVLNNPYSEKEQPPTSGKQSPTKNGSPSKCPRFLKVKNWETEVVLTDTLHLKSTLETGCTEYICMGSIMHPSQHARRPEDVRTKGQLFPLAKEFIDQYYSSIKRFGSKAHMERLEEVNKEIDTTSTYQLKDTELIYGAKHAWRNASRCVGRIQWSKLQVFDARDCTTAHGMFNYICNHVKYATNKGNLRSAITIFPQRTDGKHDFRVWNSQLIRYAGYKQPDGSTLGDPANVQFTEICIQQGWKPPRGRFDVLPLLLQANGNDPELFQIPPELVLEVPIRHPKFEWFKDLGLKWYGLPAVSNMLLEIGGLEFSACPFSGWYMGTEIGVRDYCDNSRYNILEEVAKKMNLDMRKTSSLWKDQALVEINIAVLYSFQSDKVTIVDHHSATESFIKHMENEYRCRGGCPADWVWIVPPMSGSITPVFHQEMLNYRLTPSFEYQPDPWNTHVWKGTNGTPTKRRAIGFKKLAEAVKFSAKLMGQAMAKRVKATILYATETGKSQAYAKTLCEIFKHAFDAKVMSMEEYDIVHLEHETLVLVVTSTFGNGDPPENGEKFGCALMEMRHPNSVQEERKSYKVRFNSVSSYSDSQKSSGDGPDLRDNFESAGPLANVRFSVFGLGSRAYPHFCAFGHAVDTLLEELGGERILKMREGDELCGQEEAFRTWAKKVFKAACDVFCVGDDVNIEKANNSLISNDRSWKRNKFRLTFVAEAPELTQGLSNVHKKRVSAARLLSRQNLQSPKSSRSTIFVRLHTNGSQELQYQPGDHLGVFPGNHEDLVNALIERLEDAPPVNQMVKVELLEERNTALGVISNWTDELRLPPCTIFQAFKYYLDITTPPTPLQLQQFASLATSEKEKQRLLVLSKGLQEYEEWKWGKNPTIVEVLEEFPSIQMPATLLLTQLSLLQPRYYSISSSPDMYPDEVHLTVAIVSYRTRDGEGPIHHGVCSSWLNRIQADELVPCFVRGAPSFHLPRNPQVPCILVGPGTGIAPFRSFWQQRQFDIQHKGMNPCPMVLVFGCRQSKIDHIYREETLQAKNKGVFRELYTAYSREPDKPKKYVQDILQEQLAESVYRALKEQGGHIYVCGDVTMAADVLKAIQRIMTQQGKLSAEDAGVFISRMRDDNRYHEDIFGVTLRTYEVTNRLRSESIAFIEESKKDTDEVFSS

[4] = Pharmacokinetic parameter pKa for amidine group of compound was evaluated; format: physicochemical
[5] = biological target: T2, Nitric oxide synthase 3 (Homo sapiens) (UniProt P29474); assay: Inhibitory activity of 100 uM compound against human endothelial nitric oxide synthase; Range is […]%-[…]%
T2 sequence (whole entry): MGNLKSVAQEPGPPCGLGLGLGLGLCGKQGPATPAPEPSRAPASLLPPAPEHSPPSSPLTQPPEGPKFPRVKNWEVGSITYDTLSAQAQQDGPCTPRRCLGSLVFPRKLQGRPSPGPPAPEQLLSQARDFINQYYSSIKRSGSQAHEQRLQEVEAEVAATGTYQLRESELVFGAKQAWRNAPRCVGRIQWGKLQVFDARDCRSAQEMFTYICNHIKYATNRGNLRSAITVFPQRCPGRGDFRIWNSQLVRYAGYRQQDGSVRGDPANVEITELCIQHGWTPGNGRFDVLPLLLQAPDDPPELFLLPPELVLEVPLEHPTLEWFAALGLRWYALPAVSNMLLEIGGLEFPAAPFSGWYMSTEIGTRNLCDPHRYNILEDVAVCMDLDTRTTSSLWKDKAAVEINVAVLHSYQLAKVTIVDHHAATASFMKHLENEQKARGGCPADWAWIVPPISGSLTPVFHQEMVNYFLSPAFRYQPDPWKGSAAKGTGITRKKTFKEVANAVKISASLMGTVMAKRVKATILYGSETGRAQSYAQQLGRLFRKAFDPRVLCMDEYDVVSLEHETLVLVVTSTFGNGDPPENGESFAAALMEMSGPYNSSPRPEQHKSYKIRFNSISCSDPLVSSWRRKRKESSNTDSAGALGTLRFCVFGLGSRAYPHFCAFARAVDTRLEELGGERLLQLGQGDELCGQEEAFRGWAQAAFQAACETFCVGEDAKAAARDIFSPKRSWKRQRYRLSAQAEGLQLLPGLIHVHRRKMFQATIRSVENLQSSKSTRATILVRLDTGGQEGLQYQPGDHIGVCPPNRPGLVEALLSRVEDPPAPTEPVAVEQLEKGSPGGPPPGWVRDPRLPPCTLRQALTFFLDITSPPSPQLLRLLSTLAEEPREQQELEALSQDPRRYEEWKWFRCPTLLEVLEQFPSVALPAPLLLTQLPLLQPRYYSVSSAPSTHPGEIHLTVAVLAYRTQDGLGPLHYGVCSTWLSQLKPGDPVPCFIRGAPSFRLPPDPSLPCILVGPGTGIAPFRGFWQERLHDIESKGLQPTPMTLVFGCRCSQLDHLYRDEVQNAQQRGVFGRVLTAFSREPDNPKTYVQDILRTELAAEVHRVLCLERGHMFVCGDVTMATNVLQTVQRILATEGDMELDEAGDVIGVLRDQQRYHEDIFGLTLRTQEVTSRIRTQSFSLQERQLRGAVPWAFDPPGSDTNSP

[6] = test system: Rattus norvegicus; assay: Inhibition of LPS induced nitrite production in rat following 4 hr of oral administration; format: functional; settings: read-out: ID50 (the source's name)
[7] = biological target: T1, Nitric oxide synthase 1; assay: Inhibitory activity of 100 uM compound against human neuronal nitric oxide synthase; Range is […]%-[…]%
[8] = biological target: T3, Nitric oxide synthase 3 (Homo sapiens, UniProt P29474); assay: Inhibitory activity against human endothelial nitric oxide synthase
T3 sequence (P29474 whole entry): T2 sequence (whole entry)

[9] = species on record: Rattus norvegicus; assay: animal or person
[10] = biological target: T2, Nitric oxide synthase 3 (Homo sapiens); assay: Inhibitory activity of 100 uM compound against human endothelial nitric oxide synthase
[11] = biological target: T2, Nitric oxide synthase 3 (Homo sapiens); assay: Inhibitory activity of 100 uM compound against human endothelial nitric oxide synthase; range is […]%-[…]%; settings: at 100 µM
[12] = biological target: T1, Nitric oxide synthase 1; assay: Inhibitory activity of 100 uM compound against human neuronal nitric oxide synthase; range is […]%-[…]%; settings: at 100 µM

Row | SMILES | IC50 [1] | IC50 [2] | IC50 [3] | ED50 [6] | further results
1 | NC1=NCNc2ccccc21 | – | 40 µM | – | – | –
2 | CC1(C)N=C(N)c2ccccc2N1 | – | 52 µM | – | – | –
3 | NC1=NC2(CCNCC2)Nc2ccccc21 | – | ~50 µM | – | – | –
4 | N#Cc1ccc(C(=O)N2CCC3(CC2)N=C(N)c2c(F)ccc(F)c2N3)cn1 | 0.9 µM | – | – | 3 µmol/kg | inhibition [5]: 50%; ED50 [9]: ~10 µmol/kg
5 | CCC1(C)N=C(N)c2ccccc2N1 (configuration not stated) | – | 32 µM | – | – | –
6 | NC1=NC(C2CCC2)Nc2ccccc21 (configuration not stated) | – | 1.1 µM | – | – | –
7 | NC1=NC(C2CCCC2)Nc2ccccc21 (configuration not stated) | – | 4.5 µM | – | – | –
8 | COC(=O)[C@@H](N)CCCNC(=N)N[N+](=O)[O-] [L-NAME] | > 300 µM | – | 0.15 µM | > 300 µmol/kg | –
9 | NC1=NC(c2ccco2)Nc2c(F)ccc(F)c21 (configuration not stated) | 0.2 µM | 0.002 µM | 0.06 µM | 16 µmol/kg | IC50 [8]: 0.18 µM
10 | NC1=NC(c2ccccc2)Nc2ccccc21 (configuration not stated) | – | 2.5 µM | – | – | –
11 | CNC(=N)NCCC[C@H](N)C(=O)O [TILARGININE] | 21 µM | – | – | 700 µmol/kg | –
12 | NC1=NC(C2CC2)Nc2ccccc21 (configuration not stated) | – | 1.1 µM | – | – | –
13 | N=C(N)NN [PIMAGEDINE] | > 1000 µM | 3.9 µM | 5.9 µM | – | IC50 [8]: 100 µM
14 | CC1N=C(N)c2ccccc2N1 (configuration not stated) | – | 9.8 µM | – | – | –

Second part, led by results:

Row | IC50 [1] | IC50 [2] | IC50 [3] | SMILES | ED50 [6] | further results
15 | 1.6 µM | 0.048 µM | 3.3 µM | N#Cc1ccc(C(=O)N2CCC3(CC2)N=C(N)c2c(F)ccc(F)c2N3)cc1 | 3 µmol/kg | pKa [4]: 8.4; inhibition [5]: 50%
16 | 11 µM | 0.039 µM | – | CSCCOC(=O)N1CCC2(CC1)N=C(N)c1c(F)cccc1N2 | – | inhibition [7]: 50%; inhibition [5]: 50%
17 | – | 0.4 µM | – | NC1=NC(c2cccs2)Nc2ccccc21 (configuration not stated) | – | –
18 | 1.2 µM | 0.02 µM | 1 µM | NC1=NC(C2CCC2)Nc2cccc(F)c21 (configuration not stated) | > 30 µmol/kg | IC50 [8]: 4.6 µM
19 | – | 0.2 µM | – | NC1=NC(c2ccco2)Nc2ccccc21 (configuration not stated) | – | –
20 | 2.8 µM | 0.1 µM | 1.5 µM | CC(=N)NCCCC[C@H](N)C(=O)O [L-NIL] | 9 µmol/kg | IC50 [8]: 2.6 µM
21 | – | 0.9 µM | – | CCC1N=C(N)c2ccccc2N1 (configuration not stated) | – | –
22 | 4 µM | 0.05 µM | 3.5 µM | NC1=NC(c2ccc(F)cc2)Nc2cccc(F)c21 (configuration not stated) | > 30 µmol/kg | inhibition [10]: < 25%
23 | 9.2 µM | 0.047 µM | – | CCOC(=O)N1CCC2(CC1)N=C(N)c1c(Cl)cccc1N2 | – | inhibition [11]: 50%; inhibition [12]: 50%
24 | 9.6 µM | 0.035 µM | 40 µM | CCOC(=O)N1CCC2(CC1)N=C(N)c1c(F)cccc1N2 | – | IC50 [8]: 100 µM
25 | > 500 µM | 0.3 µM | 50 µM | CCOC(=O)N1CCC2(CC1)N=C(N)c1sccc1N2 | – | IC50 [8]: 100 µM
26 | 12 µM | 0.067 µM | 70 µM | NC1=NC2(CCN(C(=O)c3ccsc3)CC2)Nc2cccc(F)c21 | – | inhibition [10]: < 25%
27 | 4.5 µM | 0.027 µM | 12 µM | N#Cc1ccc(C(=O)N2CCC3(CC2)N=C(N)c2c(F)cccc2N3)cc1 | 14 µmol/kg | pKa [4]: 9.1; inhibition [5]: 50%
